{"source": "ChEMBL document CHEMBL3259629", "about": "“Discovery and optimization of piperidyl-1,2,3-triazole ureas as potent, selective, and in vivo-active inhibitors of α/β-hydrolase domain containing 6 (ABHD6)” (J Med Chem, 2013)", "key": {"[1]": {"target": "Acyl-protein thioesterase 1 (Mus musculus) (UniProt P97823)", "sequence (P97823 whole entry)": "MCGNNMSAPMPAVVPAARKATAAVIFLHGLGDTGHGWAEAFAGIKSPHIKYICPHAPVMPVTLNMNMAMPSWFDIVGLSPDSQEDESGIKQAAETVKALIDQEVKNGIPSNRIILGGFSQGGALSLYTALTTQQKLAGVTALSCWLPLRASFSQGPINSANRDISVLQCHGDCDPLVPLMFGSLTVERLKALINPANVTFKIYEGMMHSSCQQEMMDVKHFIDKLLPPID", "assay": "Inhibition of FP-rhodamine-labelled recombinant mouse LYPLA1 at 10 uM preincubated for 30 mins followed by FP-rhodamine labelling measured after 30 mins by gel-based competitive ABPP assay"}, "[2]": {"target": "T1, Acylamino-acid-releasing enzyme (Mus musculus) (UniProt Q8R146)", "T1 sequence (whole entry)": "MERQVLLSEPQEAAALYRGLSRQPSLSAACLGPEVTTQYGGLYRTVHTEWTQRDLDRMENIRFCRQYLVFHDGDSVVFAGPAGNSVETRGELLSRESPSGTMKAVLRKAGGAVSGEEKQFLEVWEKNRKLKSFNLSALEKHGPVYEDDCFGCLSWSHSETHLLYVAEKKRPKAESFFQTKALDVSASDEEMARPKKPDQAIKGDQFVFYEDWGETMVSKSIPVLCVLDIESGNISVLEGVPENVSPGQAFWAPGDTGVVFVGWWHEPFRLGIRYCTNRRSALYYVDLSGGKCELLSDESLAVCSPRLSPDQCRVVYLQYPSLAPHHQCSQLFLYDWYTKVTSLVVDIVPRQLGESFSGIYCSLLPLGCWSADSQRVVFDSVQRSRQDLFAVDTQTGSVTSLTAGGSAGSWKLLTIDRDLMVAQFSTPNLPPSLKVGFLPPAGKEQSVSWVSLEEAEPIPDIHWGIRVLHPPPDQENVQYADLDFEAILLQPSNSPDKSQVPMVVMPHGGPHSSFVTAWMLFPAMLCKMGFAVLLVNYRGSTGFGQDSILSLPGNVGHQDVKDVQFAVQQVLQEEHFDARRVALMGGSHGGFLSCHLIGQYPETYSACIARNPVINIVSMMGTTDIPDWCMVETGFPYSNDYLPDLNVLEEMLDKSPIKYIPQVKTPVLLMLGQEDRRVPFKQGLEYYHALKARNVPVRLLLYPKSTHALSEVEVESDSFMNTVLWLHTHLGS", "assay": "Inhibition of FP-rhodamine-labelled recombinant mouse APEH at 1 uM preincubated for 30 mins followed by FP-rhodamine labelling measured after 30 mins by gel-based competitive ABPP assay"}, "[3]": {"target": "T2, Diacylglycerol lipase-beta (Mus musculus) (UniProt Q91WC9)", "T2 sequence (whole entry)": "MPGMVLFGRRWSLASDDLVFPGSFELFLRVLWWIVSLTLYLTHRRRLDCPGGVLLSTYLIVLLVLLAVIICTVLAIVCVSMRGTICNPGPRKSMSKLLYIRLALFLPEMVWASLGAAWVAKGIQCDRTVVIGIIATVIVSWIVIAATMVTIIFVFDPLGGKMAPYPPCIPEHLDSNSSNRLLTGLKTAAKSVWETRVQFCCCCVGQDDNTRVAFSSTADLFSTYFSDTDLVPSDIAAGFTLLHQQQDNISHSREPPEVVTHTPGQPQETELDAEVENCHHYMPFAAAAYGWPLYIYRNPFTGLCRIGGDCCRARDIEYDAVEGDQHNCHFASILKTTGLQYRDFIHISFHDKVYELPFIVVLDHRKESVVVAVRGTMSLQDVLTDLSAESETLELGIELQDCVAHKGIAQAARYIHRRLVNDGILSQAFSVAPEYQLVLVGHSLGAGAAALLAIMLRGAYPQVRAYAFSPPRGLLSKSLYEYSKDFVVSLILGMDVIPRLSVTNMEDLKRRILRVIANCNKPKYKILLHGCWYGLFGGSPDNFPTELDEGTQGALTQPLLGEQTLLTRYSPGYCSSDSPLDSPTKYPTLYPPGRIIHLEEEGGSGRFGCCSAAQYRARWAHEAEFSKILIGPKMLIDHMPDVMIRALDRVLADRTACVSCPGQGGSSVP", "assay": "Inhibition of FP-rhodamine-labelled recombinant mouse DAGLbeta expressed in HEK293T cells at 1 uM preincubated for 30 mins followed by FP-rhodamine labelling measured after 30 mins by gel-based competitive ABPP assay", "format": "cell-based", "settings": "HEK-293T", "how_it_was_run": "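Mouse DAGLβ transiently overexpressed in HEK293T. Lysate diluted to 0.3 mg/mL in 50 mM HEPES pH 7.2, 100 mM NaCl, 5 mM CaCl₂, 0.1% Triton X-100, 10% DMSO. Compound preincubated 30 min at 37 °C, then 1 μM probe for 30 min at 37 °C, SDS-PAGE and in-gel fluorescence.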"}, "[4]": {"target": "Acyl-protein thioesterase 1 (Mus musculus) (UniProt P97823)", "assay": "Inhibition of FP-rhodamine-labelled recombinant mouse LYPLA1 at 1 uM preincubated for 30 mins followed by FP-rhodamine labelling measured after 30 mins by gel-based competitive ABPP assay"}, "[5]": {"target": "T3, Fatty-acid amide hydrolase 1 (Mus musculus) (UniProt O08914)", "T3 sequence (whole entry)": "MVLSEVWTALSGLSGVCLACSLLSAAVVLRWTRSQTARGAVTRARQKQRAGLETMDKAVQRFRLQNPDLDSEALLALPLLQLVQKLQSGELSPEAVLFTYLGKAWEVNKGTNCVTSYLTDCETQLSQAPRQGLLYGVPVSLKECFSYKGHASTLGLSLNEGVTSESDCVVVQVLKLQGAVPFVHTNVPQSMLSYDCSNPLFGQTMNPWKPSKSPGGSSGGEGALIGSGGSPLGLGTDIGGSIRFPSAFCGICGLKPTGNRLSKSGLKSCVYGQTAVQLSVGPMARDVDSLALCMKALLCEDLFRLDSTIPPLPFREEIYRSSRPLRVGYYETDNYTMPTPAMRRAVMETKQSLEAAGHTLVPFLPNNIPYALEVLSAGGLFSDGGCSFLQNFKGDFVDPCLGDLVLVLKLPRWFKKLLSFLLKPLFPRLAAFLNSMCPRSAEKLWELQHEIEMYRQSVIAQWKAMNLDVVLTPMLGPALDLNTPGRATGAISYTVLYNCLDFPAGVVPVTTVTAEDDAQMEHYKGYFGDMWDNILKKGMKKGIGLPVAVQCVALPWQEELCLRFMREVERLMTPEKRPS", "assay": "Inhibition of mouse brain FAAH at 10 uM after 30 mins by FP-rhodamine ABPP-based SDS-PAGE analysis relative to control"}, "[6]": {"target": "Acyl-protein thioesterase 2 (Mus musculus) (UniProt Q9WTL7)", "sequence (Q9WTL7 whole entry)": "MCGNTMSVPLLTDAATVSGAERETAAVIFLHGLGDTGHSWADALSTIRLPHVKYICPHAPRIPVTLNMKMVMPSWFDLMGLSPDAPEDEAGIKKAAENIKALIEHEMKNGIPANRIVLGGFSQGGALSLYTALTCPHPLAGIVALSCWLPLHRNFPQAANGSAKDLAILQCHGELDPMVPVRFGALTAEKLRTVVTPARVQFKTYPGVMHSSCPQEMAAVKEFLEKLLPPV", "assay": "Inhibition of FP-rhodamine-labelled recombinant mouse LYPLA2 at 1 uM preincubated for 30 mins followed by FP-rhodamine labelling measured after 30 mins by gel-based competitive ABPP assay"}, "[7]": {"target": "T1, Acylamino-acid-releasing enzyme (Mus musculus)", "assay": "Inhibition of FP-rhodamine-labelled recombinant mouse APEH at 10 uM preincubated for 30 mins followed by FP-rhodamine labelling measured after 30 mins by gel-based competitive ABPP assay"}, "[8]": {"target": "T4, Monoacylglycerol lipase ABHD6 (Mus musculus) (UniProt Q8R2Y0)", "T4 sequence (whole entry)": "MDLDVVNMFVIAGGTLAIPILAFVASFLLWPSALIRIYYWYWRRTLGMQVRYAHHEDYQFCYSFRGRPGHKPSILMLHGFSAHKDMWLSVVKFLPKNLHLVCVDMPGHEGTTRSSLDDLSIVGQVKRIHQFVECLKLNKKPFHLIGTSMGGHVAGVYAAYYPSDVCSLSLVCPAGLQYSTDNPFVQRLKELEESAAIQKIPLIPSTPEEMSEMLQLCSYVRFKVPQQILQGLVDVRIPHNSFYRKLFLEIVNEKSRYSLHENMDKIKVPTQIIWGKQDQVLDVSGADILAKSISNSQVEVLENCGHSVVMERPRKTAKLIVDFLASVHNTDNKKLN", "assay": "Inhibition of ABHD6 in FP-rhodamine-labelled mouse brain membrane at 1 nM preincubated for 30 mins followed by FP-rhodamine labelling measured after 30 mins by gel-based competitive ABPP assay", "format": "tissue-based", "how_it_was_run": "(§1)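 Mouse brain membrane proteome (1 mg/mL) preincubated with compound for 30 min at 37 °C, then labelled with FP-rhodamine or HT-01 (1 μM final) for 30 min at 37 °C. Quenched in SDS loading buffer, run on 10% SDS-PAGE and scanned for in-gel fluorescence. Bands assigned by gel migration.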"}, "[9]": {"target": "T4, Monoacylglycerol lipase ABHD6 (Mus musculus)", "assay": "Inhibition of ABHD6 in FP-rhodamine-labelled mouse brain membrane at 10 nM preincubated for 30 mins followed by FP-rhodamine labelling measured after 30 mins by gel-based competitive ABPP assay", "format": "tissue-based", "how_it_was_run": "as §1"}, "[10]": {"target": "Acyl-protein thioesterase 2 (Mus musculus) (UniProt Q9WTL7)", "assay": "Inhibition of FP-rhodamine-labelled recombinant mouse LYPLA2 at 10 uM preincubated for 30 mins followed by FP-rhodamine labelling measured after 30 mins by gel-based competitive ABPP assay"}}, "note": "Activity calls are given as the source filed them. The rule behind the calls is not given here.", "data": [{"smiles": "O=C(O)c1cccc(-c2ccc(-c3cn(C(=O)N4CCCCC4c4ccccc4)nn3)cc2)c1", "note": "(racemic)", "values": [{"measurement": "inhibition", "setting": "[1]", "result": "Active"}, {"measurement": "inhibition", "setting": "[2]", "result": "Active"}, {"measurement": "inhibition", "setting": "[3]", "result": 6, "unit": "%"}, {"measurement": "inhibition", "setting": "[4]", "result": "Active"}, {"measurement": "inhibition", "setting": "[5]", "result": "Active"}, {"measurement": "inhibition", "setting": "[6]", "result": "Active"}, {"measurement": "inhibition", "setting": "[7]", "result": "Active"}, {"measurement": "inhibition", "setting": "[8]", "result": 36, "unit": "%"}, {"measurement": "inhibition", "setting": "[9]", "result": 100, "unit": "%"}, {"measurement": "inhibition", "setting": "[10]", "result": "Active"}]}]}
